# Fh CTSL1 inh: blocks F. hepatica cathepsin L1 in PFM18AAP counter-screen | hit rate 0.49% among 300,000 | inhibition, % at 5.96 µM | recombinant F. hepatica cathepsin L1, Z-Leu-Arg-MCA fluorescence;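 active means inhibition above the mean of all tested compounds plus 3 SD, set per screening campaign, cut at about 17% in these data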;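 further: 0% = plate median of test compound wells and 100% = 1 µM Z-Phe-Ala-diazomethylketone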
# UCH37 inh: blocks the human deubiquitinase UCH37; Q9Y5K5; purified proteasome/UCH37, Ub-AMC cleavage fluorescence; inhibition, % (no concentration beside the values); hit rate 0.33% among 330,000; AID 588478;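 active means mean inhibition over replicate wells above about 20%, limit read from the data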;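 further: 0% = compound-free wells with enzyme and 100% = wells lacking proteasome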
# Target sequence (Q9Y5K5 whole entry, looked up): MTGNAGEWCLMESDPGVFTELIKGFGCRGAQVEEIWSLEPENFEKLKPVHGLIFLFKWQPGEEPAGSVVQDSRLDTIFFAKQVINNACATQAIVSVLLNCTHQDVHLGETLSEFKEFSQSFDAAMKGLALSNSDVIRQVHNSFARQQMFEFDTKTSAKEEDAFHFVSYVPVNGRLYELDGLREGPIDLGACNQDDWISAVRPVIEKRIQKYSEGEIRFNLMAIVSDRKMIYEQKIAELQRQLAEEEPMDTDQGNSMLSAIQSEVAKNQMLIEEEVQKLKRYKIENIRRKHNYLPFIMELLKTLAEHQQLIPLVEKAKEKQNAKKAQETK
#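 Assay system: Proteasome-bound UCH37. Buffer or medium: pH 7.4 Tris-HCl (50 mM) with ovalbumin, ATP-MgCl2, DTT. Incubation: 30 min preincubation with enzyme, 25 min cleavage at room temperature. Measured by: fluorescence, ex 355 nm, em 460 nm. Read-out basis: percent inhibition. Control set: wells without proteasome as full block, compound-free enzyme plus substrate as uninhibited.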
# CHOP UPR activ: apoptotic UPR (CHOP) activation | CHO-CHOP luciferase reporter, luminescence; percent of tunicamycin response over DMSO baseline | activation, % at 10 µM | hit rate 0.34% among 330,000 | AID 449763;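 active means at 10 µM dose, activation of 40% or more, normalized to positive control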;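 further: 100% = tunicamycin at 10 µg/mL and 0% = DMSO alone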
#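 measured by = luciferase luminescence | assay system = CHO-CHOP cells, stable luciferase reporter of PERK-eIF2a-CHOP signalling | amount = 500 reporter cells seeded per well | timing = 6 h compound exposure at 37 °C after overnight seeding | controls = positive tunicamycin 10 µg/mL, negative DMSO alone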
# XBP1 UPR activ: activators of adaptive arm of unfolded protein response (XBP1) | hit rate 0.33% among 330,000 | CHO-XBP1 luciferase reporter, IRE1-XBP1 UPR activation, luminescence; percent of tunicamycin response, DMSO as zero | activation, % at 20 µM;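 active means versus positive control, 20 µM dose yields 30% or more activation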;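 further: 100% = tunicamycin at 10 µg/mL and 0% = DMSO only wells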
#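 Test system: CHO-XBP1 luciferase reporter cells | Buffer or medium: Serum-containing F12 medium, 10% FBS | Schedule: 6 h compound exposure at 37 °C, 5% CO2 | Detection: Steady-Glo luciferase glow luminescence, 10 min after reagent addition | Read-out basis: Activation, % of tunicamycin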
# CHOP inhibitor: blocks CHOP induction under ER stress; CHO-K1 CHOP-promoter luciferase, tunicamycin-induced, 15-18 h; hit rate 3.8% among 220,000; inhibition, % at 10 µM; AID 2732;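 active means compounds that reduced the stress-induced luciferase reporter signal by more than about 70% of percent inhibition, limit read from the data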;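 further: 0% = tunicamycin plus vehicle and 100% = wells without tunicamycin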
# * hit, by the source's call; / = no result given. Many of the other results were omitted from the sample, so hits are more common in it than they were.
SMILES,Fh CTSL1 inh,UCH37 inh,CHOP UPR activ,XBP1 UPR activ,CHOP inhibitor
Cc1[nH]c2ccccc2c1SCc1ccccc1,-1,/,2,4,83*
CSCCC(NC(=O)c1ccccc1)C(=O)OCC(=O)Nc1ccc(C)c(Cl)c1 (stereo not drawn),1,3,-1,-1,82*
CCOc1cc(/C=C2\C(=O)ON=C2c2ccccc2)ccc1OC,-4,4,1,-4,/
O=Nc1c(O)n(Cc2cccc(Cl)c2)c2ccccc12,0,6,0,2,73*
CCOc1cc(C)c(S(=O)(=O)Nc2ccc(F)cc2)cc1C,2,4,0,-2,81*
COc1ccc(OCC(=O)NN=Cc2ccco2)cc1,/,3,/,/,/
CCC(C)n1cnc2c(c1=O)c1nc3ccccc3nc1n2Cc1ccc2c(c1)OCO2 (stereo not drawn),/,/,/,/,30
Cc1ccccc1-c1nc(CS(=O)(=O)CC(=O)Nc2cc(F)ccc2F)c(C)o1,3,2,-1,-1,78*
Cc1nn(-c2nnc(NCc3ccccc3)nn2)c(C)c1Br,1,4,1,0,73*
O=c1oc(CCCO)cc2ccc(Br)cc12,/,3,2,3,/
CCCN1C(=O)C(=NOCC(=O)Nc2ccc(C(C)C)cc2)c2ccccc21,/,7,/,/,/
O=C(NC1CCCCCC1)C1CCC(CNS(=O)(=O)c2ccc(Br)s2)CC1 (stereo not drawn),6,1,-1,-3,95*
Cc1ccnc(N/C=C(/NC(=O)c2ccccc2)C(=O)NN=Cc2ccc(F)cc2)n1,/,8,/,/,/
Cc1ccc(NC(=O)CN2C(=O)N/C(=C/c3cccn3-c3ccc(C(=O)O)cc3)C2=O)cc1,2,21*,/,/,-22
CCOC(=O)c1c(C)[nH]c(C(=O)OCC(=O)c2ccccc2)c1C,0,0,4,-3,/
Cn1c(=O)oc2cc(S(=O)(=O)N3CCC(C(=O)NCc4cccs4)CC3)ccc21,0,4,-1,-2,75*
Cc1cc(OC(C)C)c2c(-c3ccccc3)cc(=O)oc2c1,5,0,-1,0,79*
CC(=O)Nc1ccc(N/C=C/C(=O)C(C)(C)C)cc1,-1,13,3,3,21
CCOC(=O)c1cc(-c2ccc(/C=C3/C(=O)NC(=O)C(C#N)=C3C)o2)ccc1Cl,-1,22*,3,-4,-4
COc1cc(/C=C/c2cc(OC(C)=O)c3ccccc3n2)c(OC(C)=O)c([N+](=O)[O-])c1,-7,6,-4,0,87*
Cc1sc(-c2ccncc2)nc1OC(=O)c1ccc(Cl)cc1,-3,1,-6,-1,-3
CCc1ccc(NC(=O)c2nc(S(=O)(=O)Cc3ccccc3)ncc2Cl)cc1,3,/,-11,-10,/
CC(O)CNc1nc2sc3c(c2c(=O)n1CCc1ccccc1)CCCCC3 (stereo not drawn),4,3,4,2,91*
O=C(NN=Cc1ccc(Cl)s1)C(O)c1ccccc1 (stereo not drawn),/,7,/,/,/
CC1=CC(=O)C(C(C)C)=C/C1=N\OC(=O)c1cccc2nc(C)oc12,0,/,24,-4,-341
SMILES,Fh CTSL1 inh,UCH37 inh,CHOP UPR activ,XBP1 UPR activ,CHOP inhibitor
CC(=NNC(=O)c1cccc(Cl)c1)c1cccc(NC(=O)c2ccco2)c1,/,-1,/,/,/
Cc1onc(-c2ccccc2)c1C(=O)NN=Cc1c[nH]c2ccccc12,/,2,/,/,/
CC(C)c1ccc(/C=N/NC(=O)CN(c2cccc(Cl)c2Cl)S(C)(=O)=O)cc1,3,/,1,5,86*
CCOc1ccc(-c2c(C(=O)NN=Cc3ccc(Cl)cc3)nnn2-c2nonc2N)cc1,/,4,/,/,/
COc1cc(C(=O)ON=C2C=C(C)C(=O)C(C)=C2)cc(OC)c1OC,0,10,2,-1,-138
COc1ccc(NC(=O)ON=C2CCCc3ccc(OC)cc32)cc1,/,-1,/,/,/
COc1ccc(OCC(=O)NN=CC2CC=CCC2)cc1 (stereo not drawn),/,4,/,/,/
COC(=O)c1c(NC(=O)COC(=O)c2ccc(C)s2)sc2c1CCCCC2,-6,1,0,2,72*
CCCCN(CC)c1nc(N)c2c(N)nc(OCC)cc2c1C#N,5,-125,0,4,95*
COc1cc(C=NNc2ccccc2)ccc1OC(=O)c1cccs1,/,4,/,/,/
CC(=NNC(=S)NC(C)C)c1ccc(Cl)c([N+](=O)[O-])c1,/,6,/,/,/
O=C(Nc1ccc(Oc2cccc(C(F)(F)F)c2)nc1)c1ccco1,1,2,2,-3,11
Cc1ccc(N(CC(=O)NN=Cc2cccs2)S(C)(=O)=O)cc1Cl,/,4,/,/,/
CCc1cccc2c(C(=O)COC(=O)c3ccc(O)cc3)c[nH]c12,3,7,5,0,87*
CCOC(=O)c1cc2c(ccn2C)n1Cc1cc(C)ccc1C,2,0,-1,-1,90*
Oc1c(Cl)cc(Cl)cc1C=Nc1nccs1,/,0,/,/,/
COC(=O)c1ccc(-n2c(C)cc(C(=O)COC(=O)C3=COCCO3)c2C)cc1,/,-1,0,-2,/
CCOC(=O)C1CCCN(C(=O)Cn2sc3nc(C)cc(C)c3c2=O)C1 (stereo not drawn),-3,8,17,-3,109*
Cc1cc(C)n(-c2nnc(C)n2N=Cc2ccco2)n1,/,2,/,/,/
CN1CCN(C2=C(Cl)C(=O)N(c3ccc(Cl)c(Cl)c3)C2=O)CC1,40*,2,0,-2,29
O=C1CC(c2cc(F)ccc2F)c2cc3c(cc2N1)CCC3 (stereo not drawn),1,7,-2,-2,71*
OCCN1CCN(C2Cc3cc(Cl)ccc3Sc3ccc(Cl)cc32)CC1 (stereo not drawn) (tested in a mixture with another compound),1,8,0,2,75*
CCOc1ccccc1OCC(O)CNC (stereo not drawn),-3,1,1,0,72*
COc1ccc(-c2nc(CSCC(=O)NCc3ccc4c(c3)OCO4)c(C)o2)cc1,3,2,-4,2,80*
CC(C)CC(=O)NC(=S)NNC(=O)c1ccc([N+](=O)[O-])cc1,1,5,0,-2,29
SMILES,Fh CTSL1 inh,UCH37 inh,CHOP UPR activ,XBP1 UPR activ,CHOP inhibitor
Cc1cc(C)nc(NS(=O)(=O)c2ccc(N/C=C\C(=O)c3ccc(Cl)cc3)cc2)n1,1,-5,-2,4,82*
CCOC(=O)/C(C#N)=C1/C=CN(C)C(C)=N1,9,21*,0,0,5
CCOc1ccc(-c2nc(CSCC(=O)N3CCN(c4cccc(OC)c4)CC3)c(C)o2)cc1,-8,6,4,1,74*
Cc1cccn2c(=O)c3cc(C(=O)NC4CCCC4)n(C)c3nc12,4,-125,3,7,/
COc1ccc(-c2[nH]n(-c3ccc([N+](=O)[O-])cc3)c(=O)c2C=NCc2ccncc2)cc1,4,7,2,2,85*
CCOC(=O)CSc1nnc2c3ccccc3n(C)c2n1,-1,7,0,2,/
COc1nnc(-c2ccc(N3CCOCC3)c(NC(=O)c3ccccc3)c2)c2ccccc12,1,3,-3,5,86*

# Compound activity from PubChem BioAssay.
